# The list is not random: actives were taken first. Their share in the collection is about 3.5%.
# RGS4 inh: inhibitors of human RGS4; HEK293 M3R/RGS4 inducible, Fluo-4 calcium flux; stronger effect = higher value; triggered by carbachol at its EC20; B-score at 10 µM; 310,000 tested, 0.45% active;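 active means B-score, a plate-corrected calcium signal, over three deviations above library mean, with baseline fluorescence within five deviations of library mean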;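 further: RGS4 expression induced by doxycycline in cells with stable M3 receptor; B-score is computed from the integrated fluorescence ratio over baseline after carbachol; higher B-score means a larger calcium signal and so more RGS4 inhibition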
# Target sequence (P49798 whole entry, looked up): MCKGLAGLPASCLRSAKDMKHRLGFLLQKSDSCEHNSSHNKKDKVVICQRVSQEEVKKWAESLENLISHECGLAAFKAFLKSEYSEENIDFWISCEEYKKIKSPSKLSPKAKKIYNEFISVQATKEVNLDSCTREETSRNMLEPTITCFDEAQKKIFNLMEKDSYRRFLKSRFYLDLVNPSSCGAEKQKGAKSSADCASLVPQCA
# MrgX1 antag: blocks BAM8-22 activation of human MrgX1 receptor; AID 588676; B-score at 10 µM; 310,000 tested, 1.3% active; Q96LB2; MRGX1-HEK293 calcium flux, Fluo-4, BAM8-22 antagonism; stronger effect = lower value;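 active means calcium-response B-score plate-corrected more than 3 library SD below zero, starting fluorescence within 5 deviations, no agonist response on first addition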;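 further: peak minus trough fluorescence over baseline after final BAM8-22 challenge near maximal dose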
# Target sequence (Q96LB2 whole entry, looked up): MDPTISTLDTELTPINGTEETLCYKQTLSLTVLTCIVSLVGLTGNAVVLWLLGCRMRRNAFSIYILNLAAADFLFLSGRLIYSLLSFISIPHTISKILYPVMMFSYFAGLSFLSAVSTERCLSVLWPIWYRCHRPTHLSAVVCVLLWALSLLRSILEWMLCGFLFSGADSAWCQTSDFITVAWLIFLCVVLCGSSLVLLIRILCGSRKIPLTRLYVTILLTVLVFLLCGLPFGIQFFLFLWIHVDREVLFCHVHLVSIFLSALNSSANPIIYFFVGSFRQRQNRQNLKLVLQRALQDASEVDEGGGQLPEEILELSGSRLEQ
# MrgX1 allo act: allosterically activates human MrgX1 receptor signaling; 310,000 tested, 0.63% active; AID 588675; MrgX1-HEK293, Fluo-4 calcium flux, FDSS; stronger effect = higher value; B-score at 10 µM; Q96LB2;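 active means plate-corrected calcium response at least 3 library SD above typical, normal starting fluorescence, not activating the receptor alone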;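 further: compound read alongside a low EC10 to EC30 dose of BAM8-22 agonist; peak minus trough fluorescence over baseline measured at the second addition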
# RGS4 pot: potentiators or activators of RGS4; HEK293 M3R/inducible RGS4, carbachol calcium flux Fluo4; stronger effect = lower value; B-score at 10 µM; 310,000 tested, 0.92% active; AID 463111;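 active means B-score of the integrated calcium signal more than 4 SD below the library mean, with starting fluorescence not abnormally high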;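 further: negative B-score means reduced calcium response which marks RGS4 activation or potentiation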
#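 test system = HEK293 cells with stable M3R and inducible RGS4 | schedule = recording 10 s baseline at 1 Hz, 100 s post-agonist | technique = Fluo4-AM (2 µM) calcium-flux fluorescence, kinetic read | measure = Agonist-evoked peak-minus-minimum fluorescence over baseline, integrated ratio, B score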
# MrgX1 agonist: human MrgX1 receptor agonism, primary screen. Q96LB2. MrgX1-HEK293 cells, Fluo-4 calcium fluorescence, agonist mode; stronger effect = higher value. B-score at 10 µM. 310,000 tested, 0.44% active. AID 588627;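 active means calcium response B-score plate-corrected fluorescence ratio at least 3 library SD, with starting fluorescence B-score inside 5 SD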
#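 Test system: Stable human MrgX1 HEK293 cell line | Schedule: Overnight plating before 1 h dye loading | Read-out basis: Baseline-normalised fluorescence change ratio, B-scored | Detection: Kinetic calcium dye fluorescence, Fluo-4 NW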
# RGS4 block valid: validation of RGS4 inhibitors; HEK293 M3R/RGS4, carbachol calcium Fluo-4 fluorescence; carbachol added at its EC20; 0 = buffer wells, 100 = carbachol control; calcium response, % at 10 µM; 1,700 tested, 65% active; shares compounds with RGS4 inh;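 active means duplicate-averaged calcium response above the buffer-only control mean plus 5 SD of those controls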;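 further: integrated fluorescence ratio F max minus min over baseline F0; higher response in RGS4-induced cells means RGS4 inhibition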
# RGS4 uninduced: counter-screen for RGS4 inhibitors: effect in non-induced cells; HEK293 M3R non-induced, carbachol calcium Fluo-4; submaximal (EC20) carbachol stimulus; buffer wells 0%, carbachol control wells 100%; 1,900 tested, 20% active; activity (percent), % at 10 µM; shares compounds with RGS4 inh; AID 493000; call rule not given here;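 further: RGS4 induction absent so cells express M3R without RGS4; higher means more calcium signal and flags a non-specific hit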
# RGS4 inh ctr2: second counter-screen for RGS4 inhibitors: non-induced cells without carbachol. shares compounds with RGS4 inh. HEK293 M3R/RGS4 non-induced, Fluo-4 calcium, no carbachol; normalised: buffer wells 0%, carbachol wells 100%. calcium response (agonist-mode artifact), % at 10 µM. 1,900 tested, 22% active. AID 493001;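 active means duplicate-averaged calcium rise in uninduced cells above buffer wells' mean plus 5 SD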
# An asterisk follows results filed as active; i = inactive; x = no result given.
SMILES,RGS4 inh,MrgX1 antag,MrgX1 allo act,RGS4 pot,MrgX1 agonist,RGS4 block valid,RGS4 uninduced,RGS4 inh ctr2
O=C1Cc2ccccc2Sc2cc(OCCCN3CCCCC3)ccc21,i,i,i,i,i,x,x,x
CC1=NOC(=O)/C1=C/c1ccc(O)c(Cl)c1,8.25*,i,i,i,37.4*,17.0%*,i,50.5%*
COc1ccc(C2=NN(c3ccc(C(=O)O)cc3)C(c3ccc(OC)c(OC)c3)C2)cc1 (centres undefined),9.33*,i,i,i,i,18.0%*,38.0%*,i
CC(NS(=O)(=O)c1ccc([N+](=O)[O-])cc1)C(=O)NN (centres undefined),i,i,i,i,i,x,x,x
O=c1c2ccccc2nc2c3ccccc3c3nncn3n12,i,x,x,i,x,x,x,x
COc1ccc(-c2cc(C)no2)cc1S(=O)(=O)N1CCN(C(=O)c2ccco2)CC1,i,i,i,i,i,x,x,x
COc1ccc(/C=N/NC(=O)c2nnn(-c3nonc3N)c2-c2cccc(OC)c2)cc1,i,i,7.2*,i,i,x,30.5%*,8.0%*
CC1(C)CC(=O)c2c(Cc3ccccc3)n[nH]c2C1,i,i,i,i,i,x,x,x
CCCc1cc2nnc(SCC(=O)N(C)C3CCCCC3)n2c(N)n1,i,i,i,i,i,x,x,x
Cc1c(OCC(=O)N2CCN(c3ccccc3)CC2)ccc2c3c(c(=O)oc12)CCCC3,i,i,i,i,i,x,x,x
CN(C)/C=C/C(=O)c1ccc(N2CCN(c3ncc(C(F)(F)F)cc3Cl)CC2)cc1,i,i,i,i,i,x,x,x
Cc1[nH]c2ccc(C(=O)OC(C)C(=O)N(C)c3ccccc3)cc2c1C (centres undefined),i,i,i,i,i,x,x,x
CN1CCN(C(=O)CCCN2C(=O)/C(=C/c3ccccc3)SC2=S)CC1,i,i,i,i,i,x,x,x
CC(=O)OCCNc1cc(Sc2nc3ccccc3[nH]2)c2nonc2c1[N+](=O)[O-],15.5*,i,i,i,i,6.5%*,i,i
Cc1ccccc1Nc1sc(C(=O)Nc2cccc(Cl)c2)c(N)c1C(N)=O,6.63*,x,x,i,x,5.0%*,i,i
CC1Nc2ncnc(N3CCc4ccccc4C3)c2N(Cc2ccc(Cl)cc2)C1=O (centres undefined),i,i,i,i,i,x,x,x
O=C(Cn1ccc(C(F)(F)F)n1)N=Nc1c(O)[nH]c2ccc(Br)cc12,4.74*,i,i,i,i,32.5%*,i,i
COc1cccc(-c2nn(-c3ccccc3)cc2C(=O)Nc2nccs2)c1,i,i,i,i,i,x,x,x
CCc1cc(Br)ccc1NC(=S)NCCc1ccccc1,i,i,i,i,i,x,x,x
N#Cc1ccsc1NC(=O)CCc1ccccc1,i,i,i,i,i,x,x,x
Cc1c(C(=O)O)sc2nc3n(c(=O)c12)CCCCC3,i,i,i,i,i,x,x,x
COc1ccc(NC(=O)Nc2cccc(Cl)c2Cl)c(OC)n1,i,i,i,i,i,x,x,x
COc1cccc(C(=O)NCC(c2ccc3c(c2)OCO3)N2CCN(c3ccc(F)cc3)CC2)c1 (centres undefined),i,i,i,i,i,x,x,x
N#C/C(=C(/O)C(Cl)c1ccccc1)c1nc2ccccc2s1 (centres undefined),5.09*,i,i,i,i,6.5%*,i,i
Cc1ccc(N(CC(=O)N=Nc2c(O)[nH]c3ccccc23)S(C)(=O)=O)c(C)c1,i,i,i,i,i,i,i,i
SMILES,RGS4 inh,MrgX1 antag,MrgX1 allo act,RGS4 pot,MrgX1 agonist,RGS4 block valid,RGS4 uninduced,RGS4 inh ctr2
O=C(OCn1ncc(Cl)c(Cl)c1=O)c1ccc(F)cc1,i,i,i,i,i,x,x,x
O=C(Cc1ccccc1)Nc1cccc(-c2nnc(-c3ccco3)o2)c1,i,i,i,i,i,x,x,x
OC1(c2ccc3c(c2)OCO3)CCN(Cc2ccc(F)cc2)CC1,i,i,i,i,i,x,x,x
O=C1Cc2ccccc2N1c1ccccc1,i,i,i,i,i,x,x,x
CC1CN(S(=O)(=O)c2csc(C(=O)Nc3ccccc3)c2)CC(C)O1 (centres undefined),i,i,i,i,i,x,x,x
O=C(COC(=O)c1cccc(-n2cnnn2)c1)c1ccc(Br)cc1,i,i,i,i,i,x,x,x
CCOC(=O)C1CCCN(C(=O)c2ccc(S(=O)(=O)N3CCCC3)cc2)C1 (centres undefined),i,i,i,i,i,x,x,x
COc1cccc(C(=O)O/N=C(\N)Cc2ccc(Cl)cc2)c1,8.75*,i,i,i,i,7.5%*,i,i
COc1ccc(NC2CCCN(C(=O)c3ccc(C)c(N4CCNC4=O)c3)C2)cc1 (centres undefined),i,i,i,i,i,x,x,x
O=c1ccc(-c2ccc(S(=O)(=O)Nc3ccccc3Cl)o2)n[nH]1,i,i,i,i,i,x,x,x
O=[N+]([O-])c1c(Nc2ccccn2)cc(Cl)c2nonc12,10.4*,-4.73*,i,i,i,54.5%*,i,8.0%*

# Source: PubChem (Johns Hopkins Ion Channel Center)
